ChEMBL document CHEMBL1765028 (Bioorg Med Chem, 2011)
pIC50: −log10 of the molar value. Activity calls are given as the source filed them. The calls are words filed in the database; no cut-off is given here.

Assays:
[1] = tested on: Trypanosoma brucei rhodesiense; assay: Antiparasitic activity against Trypanosoma brucei rhodesiense STIB900 infected in mouse assessed as mean relapse day of parasitemia at 5 mg/kg, ip for 4 days; format: functional; details: route intraperitoneal
In short: (§1)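 Acute STIB900 mouse model. Hydrochloride salts were given intraperitoneally at 5 mg/kg/day on four consecutive days. Cure is the number of mice surviving and parasite-free on day 60. Relapse is the mean day parasitemia reappears.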

[2] = tested on: L6; assay: Cytotoxicity against rat L6 cells; format: cell-based
In short: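 Cultured L6 rat myoblast cells were used to measure IC50 cytotoxicity.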

[3] = tested on: Poly(dA-dT)oligonucleotide
[4] = Selectivity index, ratio of IC50 for rat L6 cells to IC50 for Trypanosoma brucei rhodesiense STIB900; format: toxicity, cell-based; details: L6 cells versus Trypanosoma brucei rhodesiense STIB900, read-out: Ratio IC50
In short: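 Selectivity index is IC50 for L6 rat myoblasts divided by IC50 for T. b. rhodesiense STIB900. Both IC50s were measured in vitro.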

[5] = tested on: Plasmodium falciparum; assay: Antiparasitic activity against Plasmodium falciparum K1; format: functional, organism-based
In short: (§2)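 Compounds tested in vitro as hydrochloride salts against Plasmodium falciparum K1 or Trypanosoma brucei rhodesiense STIB900.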

[6] = tested on: Trypanosoma brucei rhodesiense; assay: Antiparasitic activity against Trypanosoma brucei rhodesiense STIB900; format: functional, organism-based; in short: as §2
[7] = Selectivity index, ratio of IC50 for rat L6 cells to IC50 for Plasmodium falciparum K1; format: toxicity, cell-based; details: L6 cells versus Plasmodium falciparum K1, read-out: Ratio IC50
In short: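 Selectivity index is IC50 for L6 rat myoblasts divided by IC50 for P. falciparum K1. Both IC50s were measured in vitro.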

[8] = tested on: Trypanosoma brucei rhodesiense; assay: Antiparasitic activity against Trypanosoma brucei rhodesiense STIB900 infected in mouse assessed as cured at 5 mg/kg, ip for 4 days; format: functional, organism-based; set-up: dose 5 mg/kg; in short: as §1

Row | Structure (SMILES) | Activity [1] | pIC50 [2] | ΔTm [3] | selectivity ratio [4] | pIC50 [5] | pIC50 [6] | selectivity ratio [7] | Activity [8]
1 | N=C(N)c1ccc(OCCCCCOc2ccc(C(=N)N)cc2)cc1 [PENTAMIDINE] | 20 days | 4.34 |  |  |  |  |  | 
2 | Cl.Cl.N=C(N)c1ccc(-c2ccc3[nH]c(-c4ccc(C(=N)N)s4)cc3c2)cc1 | 17 days | 5.00 | 25.5 °C | 4950 | 8.15 | 8.70 | 1390 | 
3 | Cl.Cl.N=C(N)c1ccc(-c2ccc3[nH]c(-c4ccc(C(=N)N)cc4)nc3c2)cc1 | 18 days | 4.20 | > 27 °C | 15600 | 8.43 | 8.40 | 16900 | inactive
4 | N=C(N)c1ccc(-c2ccc(-c3ccc(C(=N)N)cc3)o2)cc1 [FURAMIDINE] | 20 days |  |  |  |  |  |  | 
5 | Cl.Cl.N=C(N)c1ccc(-c2ccc3cc(-c4ccc(C(=N)N)o4)[nH]c3c2)cc1 | 18 days | 5.04 | 24.9 °C | 541 | 7.90 | 7.77 | 736 | inactive
6 | Cl.Cl.Cn1c(-c2ccc(C(=N)N)cc2)nc2cc(-c3ccc(C(=N)N)cc3)ccc21 | 11 days | < 3.77 | 11.2 °C | > 11300 | 8.89 | 7.82 | > 130000 | inactive
7 | Cl.Cl.N=C(N)c1ccc(-c2ccc3cc(-c4ccc(C(=N)N)s4)[nH]c3c2)cc1 | 17 days | 5.66 | > 27 °C | 550 | 7.95 | 8.40 | 198 | 
8 | N=C(N)c1ccc(-c2ccc(-c3cc4ccc(C(=N)N)cc4[nH]3)cc2)cc1 |  | 4.98 | > 27 °C |  | 8.48 | 8.70 |  | 
9 | Cl.Cl.N=C(N)c1ccc(-c2ccc3cc(-c4cnccc4C(=N)N)[nH]c3c2)cc1 | 24 days | 5.59 | > 27 °C | 650 | 8.01 | 8.40 | 265 | 
10 | Cl.Cl.N=C(N)c1ccc(-c2ccc3[nH]c(-c4ccc(C(=N)N)cc4)cc3c2)cc1 | 20 days | 5.17 | 23.7 °C | 2330 | 8.24 | 8.52 | 1180 | 
11 | Cl.Cl.N=C(N)c1ccc(-c2ccc3cc(-c4cc(C(=N)N)ccn4)[nH]c3c2)cc1 | 24 days | 4.94 | > 27 °C | 2320 | 7.74 | 8.30 | 644 | 
12 | Cl.Cl.N=C(N)c1ccc(-c2ccc3cc(-c4ccc(C(=N)N)cc4)[nH]c3c2)cc1 | 20 days | 5.47 | > 27 °C | 1130 | 8.28 | 8.52 | 653 | inactive
13 | Cl.Cl.N=C(N)c1ccc(-c2ccc3nc(-c4ccc(C(=N)N)cc4)n(O)c3c2)cc1 | 8 days | 3.91 | 12.2 °C | 256 | 7.74 | 6.32 | 6890 | inactive
14 | N=C(N)c1ccc(-c2ccc(-c3nc4ccc(C(=N)N)cc4[nH]3)cc2)cc1 |  | 4.77 | > 27 °C |  | 9.30 | 8.11 | 34000 | 
15 | N=C(N)c1ccc(-c2cc3ccc(C(=N)N)cc3[nH]2)cc1 [DAPI] | 17 days |  | > 27 °C | 48 |  | 7.74 |  | 
